Laboratory results from the EternaBench riboswitch data.

Test system: MS2 coat protein
Experiment: apparent Kd, MS2 coat protein; higher = weaker binding; RNA-MaP array; FMN 200 µM where present
In short: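 Stalled E. coli RNA polymerase transcribed the designs on Illumina sequencing-chip clusters. SNAP-549-labelled MS2 coat protein was titrated from 0.7 or 1.5 nM, doubling to 3 µM, without and then with constant ligand, in 100 mM Tris-HCl pH 7.5, 80 mM KCl, 4 mM MgCl2, BSA, DTT, yeast tRNA and Tween-20. Per-cluster binding curves were fitted to green signal normalised to red-channel RNA signal and control-cluster median Fmax. The apparent Kd is the median of the filtered fits.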

[1] = designed as: OFF switch for flavin mononucleotide, no ligand
[2] = ligand present: flavin mononucleotide, designed as: OFF switch for flavin mononucleotide
[3] = designed as: ON switch for flavin mononucleotide, no ligand
[4] = ligand present: flavin mononucleotide, designed as: ON switch for flavin mononucleotide

Sequence	apparent Kd [1] [nM]	apparent Kd [2] [nM]	apparent Kd [3] [nM]	apparent Kd [4] [nM]
AAGAAACACGUGGAGUUAUUCGGGUAGGAUAUCUACGACCUGAUCGACAUGAGGAUCACCCAUGUAGAGAAGGGCCCAUCUCCU	6.65	8.87	–	–
CGCUAAGAUGGGUCUAAUGGACCACAGGAUAUGCUUGUACAUGAGGAUCACCCAUGUAAUAUUGUGCAGAAGGGUGGAUUUGCG	–	–	18.9	7.03
UCGGUGCGAGGAUAUACGUUUGCGCGUUUUCGUUUGCGCGUACAUGAGGAUCACCCAUGUAGAAGGCGCGCGGC	12.4	13.7	–	–
GUCAGCUUGUGAGGAUAUACAACACUGCUUCGGCAGUGUAUUAAGAUCACAUGAGGAUCACCCAUGUAGAAGGCACGAGCUGAU	14	257	–	–
UGUUGUAUUACAGGAUAUCUAUUGUUUUUUUUUAGAGAAGGGUAUUCACAUGAGGAUCACCCAUGUAUAUACGAGGAAGUUGUG	–	–	60.7	71.3
AAUGUGUCAGGAUAUUGUUAGUUUAGUUGUUUGUAUUAGUUCGAGAAGGGACAUGAGGAUCACCCAUGUUGUUA	36.4	29.1	–	–
UUCUGUGUGUGCUAGAGCUGCACAUGAGGAUCACCCAUGUACAGAAGGUGGACGCACACUGUGGCCAAGGAUAUGUAACAUGUU	6.68	7.15	–	–
UUUUACGCAGGAUAUACAUUUUUUUUAUUAUCCUCAUUAUUACAUGAGGAUCACCCAUGUAGAAGGGCGAUUUU	75.7	99.7	–	–
UAUUUAAUCAUAGGAUAUAGUGUGUAAUUUGGACUAGAAGGAUGAAACAUGAGGAUCACCCAUGUGGUAAAUGGGAUACAUUCC	–	–	73.5	94.5
ACCCAGUUUUGCACUACAUGAGGAUCACCCAUGUGAGCGAGCAGAAGGACGAUGGGUGGAAAAUCGUAGGAUAUGCACUGGGCU	–	–	44.8	12.3
CGUUAAUAUCGAGGAUAUGUCUAGACACAUGAGGAUCACCCAUGUAUGUGUAUAGAAGGCGAUAUUAACAGCAUGUUACAUGCC	–	–	45.5	16.3
UCCUGGCGAGGAUAUACAAUGUUUUUCGCGUGUAGUUGGAAACAUGAGGAUCACCCAUGUAGAAGGUGCUACUG	32.6	25.6	–	–
AAAACAUGAGGAUCACCCAUGUAAAGAUCGGUUAAUAGAAGUGAGGAUAUACGAAGUUAAAGCUGGUAGAAGGCACUGGGUACA	–	–	34.7	33.2
UCGAGGUCAGGAUAUACAUGAGGAUCACCCAUGUUGAGAUAAGGUAGGAAAAGAGUAGGUAGAAGGGACGAGAG	27.6	30.9	–	–
AGGAAGGGUGCUCCGGCGGGCCGAGCAGAAGGGUGAUUGGACAUGAGGAUCACCCAUGUAUAAACACAGGAUAUGCAAACGGGU	–	–	305	13.1
CUAUCAAGCAAGGAUAUGCAAAUAAUUAUUUAUGCAGAAGGUGCAACAUGAGGAUCACCCAUGUUUCUGGGUUU	57.4	89.6	–	–
GCCAGUUAUGUAGGAUAUGCGAAGCGAGCCUGAGCAGAAGGACAUGAGGAUCACCCAUGUGUUGCGGUUUGAGUACUGAUCGCU	24.4	89.4	–	–
CAGCGCUGUCGAGAGGAUAUGCGGUGAUGGACAUGAGGAUCACCCAUGUAAGCGAUAGCAUUACGGCAGAAGGCUCUGCAGCUGC	–	–	25.1	17.4
UACAUUACUUAGAAGGGAUAUAUAUAAUUUUAGUCAGGAUAUAGAUACAAUACAACAUGAGGACAUGAGGAUCACCCAUGUAUU	–	–	17.9	13.4
AAGGUACGAGGAUAUACAUAGAUACAGAUACAUGUGGAUGUACAUGAGGAUCACCCAUGUAGAAGGCGUAUAUA	300	318	–	–
AUAUAUAGUGUGAGGAUAUGCUGGUCCUUGGAUCAGCAGAAGGCACAUGAGGAUCACCCAUGUAGUUAAAUAUA	36	107	–	–
UAAAAGCUAGGAUAUACAUGAGGAUCACCCAUGUAAUCUCUCACUUACACGGAGGAUCGUAGAAGGAGCACAAA	21.7	55.6	–	–
UUGGACGUCGUAAGAUAUGUAGGAUAUUCCUACAUGAGGAUCACCCAUGUUGACAUGGAAGAAGGACAGAAGGACGAUGUCCAU	–	–	285	5.51
AUCAGCUCGUCAGGAUAUACGUCACUGCGUCAGCAGUGCGGUAAGAUCACAUGAGGAUCACCCAUGUAGAAGGGACGAGCUGAU	6.4	20.1	–	–

Sequence	apparent Kd [1] [nM]	apparent Kd [2] [nM]	apparent Kd [3] [nM]	apparent Kd [4] [nM]
CAUAUCGUACGAGGAUAUAUGAGUCCUACAUGAGGAUCACCCAUGUAGGUGAUCUAACGAGAUUAGUAGAAGGCGUACGAUAUG	–	–	14.1	7.85
ACGACGAAAGUCGAACGAUGUAGCAGAAGGACAUGAGGAUCACCCAUGUCAGCUGUGAAAACCAUGUAGGAUAUGCUACAUCGA	38.5	291	–	–
GGACCGCGCAGAAUUGGCGGCCGGCAGGAUAUGACAUGAGGAUCACCCAUGUGAACUCCAUUGGGUCAGAAGGGCCACGACACA	21.1	66.8	–	–
ACGUUAAUUCGAGGAUAUCGGUGAUAUAUAUUACGAGAAGGCGAUAAUUGUGAUAAACUUAUAGACAUGAGGAUCACCCAUGUA	–	–	42.1	38.2
ACCUUACAUGAGGAUCACCCAUGUUAGGAUAUCUCGCCUGCGCUAACAAAGCGCAGGCAGAGAAGGGACGCGGG	28.5	31.8	–	–
CGGGAAGUCGUAGGAUAUGGUGAUGUACAUGAGGAUCACCCAUGUCCGUCUUCUCUCACAAGAUGCCAGAAGGGCGACUCCCGG	–	–	641	317
GGAUAGGACAGAGGAUAUACGUGCUAGAGAUACUAGCAAAAUUUCCUCACAUGAGGAUCACCCAUGUAGAAGGCUGUCGUAUCG	15.3	334	–	–
GGAUAGGACAGAGGAUAUACGUGCUAGAGAUACUAGCAAAAUUUCCUCACAUGAGGAUCACCCAUGUAGAAGGCUGUCCAAUCG	13.8	429	–	–
AAUAUAAGAGCUGGAAAUAACUCAACAUGAGGAUCACCCAUGUAGGAUAUCAGCACGAUAAGUGCUGAGAAGGACAUCCAGCUC	14.4	14.6	–	–
AAAAAAAGAGGAUAUACAUGAGAAAAAAAAAUGUAAAAAAAACAUGAGGAUCACCCAUGUAGAAGGCUUAAAAA	34.6	45.4	–	–
GCACAUGAGGAUCACCCAUGUCGGGAGGAUAUCUAGGCUGGGCGAUGCUAGGGCGGCCUUUGCUUAGAGAAGGCCCAUAAAAUC	–	–	69.1	32.4
UGCGGAUAUCGAGGAUAUGCGACGGGUUCUCACAUGAGGAUCACCCAUGUCCGCGGGCCUCAAAAGCAGAAGGCGAGUUCGGUU	–	–	376	10.6
AAAAAACAUGAGGAUCACCCAUGUGAGGAUAUGCUAAAAAAAAAAAAAAAAAAAAAAUGCAGAAGGUACAAAAA	75.9	72.8	–	–
UGUAAGAUGCAGAAGGUGUUAGCUAGAGCUACGACAUGAGGAUCACCCAUGUACUAGAAACAGUACAAGGAUAUGCAUCUUACC	–	–	19.6	6.43
AUGCUUCACACAGGAUAUACAUGAGGAUCACCCAUGUGUCCUCCGUAGCUGACACGAGCUACGCGGUAGAAGGGUGUGAAGCAU	91	698	–	–
CCACGACCGGAGAAGGCAGUUUGUGGGCCUGUUCCUGUCGGAUACAUGAGGAUCACCCAUGUACCUGAGGAUAUCUGGUCGCAG	5.52	6.07	–	–
GGCAGCUCGUGAGGAUAUACAACACUGCUUCGGCAGUGUAUUAAGAUCACAUGAGGAUCACCCAUGUAGAAGGCACGAGCUGAU	13.9	254	–	–
GAUAAGGGCGAGGAUAUGCCAUUGGCUGAGGUCGUAGAAGGUGCCACAUGAGGAUCACCCAUGUAUCAAGUACG	34.5	32.4	–	–
UGGUACAUCGCAGGAUAUCAUGUAGAUACAUGAGGAUCACCCAUGUCGAUGGAGACAUCGGAGAUUGAGAAGGGCGAUGUACCU	–	–	907	41.1
CCUUCACAUGAGGAUCACCCAUGUGAGGAUAUCCUGCGAGGAUCAAAAGAUCCUCGUGGGAGAAGGCACAUGGA	110	180	–	–
AGAAACUACGAGAAGGACAUGUGGUCCUUCAGUUACAUGAGGAUCACCCAUGUAGGAUAUCGUAGUUUCAGGAUCGUGAGAUCU	32.5	13	–	–
AGAAACUACGAGAAGGACAUGAAAAGUGCCGCAAACAUGAGGAUCACCCAUGUAGGAUAUCGUAGUUUCAGGAUCGUGAGAUCA	15.8	108	–	–
GUGGUCAGACAUGAGGAUCACCCAUGUGGAAUAAAUAACGGACAGGAUAUGCAAUAUAGGAUAUAGUAGAAGGGUUGAUUGGUG	–	–	56.5	60.6
ACAUGAGGAUCACCCAUGUUAUCAGGGACUUCAAUUAUUUGUAGAAGGCUGUUUUCUUGUAAGUCAGAGGAUAUACAAUUAAAU	11.9	14.3	–	–
